For experiment [1], the target named is T1, Growth hormone secretagogue receptor type 1 (Homo sapiens, UniProt Q92847). In words: Maximum intrinsic activity against human growth hormone secretagogues at a concentration of 10 uM. It counts as functional.
Experiment [2] deals with T1, Growth hormone secretagogue receptor type 1. The experiment in a line: In vitro effective concentration against human growth hormone secretagogues. It counts as functional. Summed up:
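Cell-based FLIPR functional assay in H4 glioma cells in which expression of the endogenous human GHS receptor is enhanced by RAGE-activation. Agonism is read as intracellular calcium mobilization with a calcium-sensitive fluorescent probe, and EC50 is derived from the response.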

The species entered for experiment [3] is Rattus norvegicus. In words: Number of rats with greater than 100% growth hormone increase over the control group, there are five rats in both control and compound treated groups. The class given is functional. Summed up: (§1)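 Anesthetized rats (treatment stabilizes baseline plasma GH near 60 ng/mL) were given drug or vehicle (10% ethanol, 0.09% saline V/V) IV at 10 mL/kg, five rats per group. Blood was drawn from the abdominal aorta 15 min later for plasma GH. The result is expressed as % increase over the vehicle group, or as rats exceeding a 100% increase.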

In experiment [4] the target is T1, Growth hormone secretagogue receptor type 1. The experiment in a line: In vivo effective concentration against human growth hormone secretagogues. The class given is functional, organism-based, Rattus norvegicus.
For experiment [5], the system named is Rattus norvegicus. In words: Percent of plasma growth hormone increase at an IV dose of 5.23 lmol/kg. The class given is functional. Summed up: as §1
Experiment [6] is filed under the species Rattus norvegicus. In words: Number of rats with greater than 100% GH increase over the controlgroup, there are five rats in both control and compound treated groups. The class given is functional. Summed up:
as §1

In experiment [7] the target is T1, Growth hormone secretagogue receptor type 1. The experiment in a line: In vitro effective concentration against human growth hormone secretagogues.

The values that follow come from ChEMBL document CHEMBL1142646, “Tetrahydroisoquinoline 1-carboxamides as growth hormone secretagogues” (Bioorg Med Chem Lett, 2005).

T1 sequence (Q92847 whole entry): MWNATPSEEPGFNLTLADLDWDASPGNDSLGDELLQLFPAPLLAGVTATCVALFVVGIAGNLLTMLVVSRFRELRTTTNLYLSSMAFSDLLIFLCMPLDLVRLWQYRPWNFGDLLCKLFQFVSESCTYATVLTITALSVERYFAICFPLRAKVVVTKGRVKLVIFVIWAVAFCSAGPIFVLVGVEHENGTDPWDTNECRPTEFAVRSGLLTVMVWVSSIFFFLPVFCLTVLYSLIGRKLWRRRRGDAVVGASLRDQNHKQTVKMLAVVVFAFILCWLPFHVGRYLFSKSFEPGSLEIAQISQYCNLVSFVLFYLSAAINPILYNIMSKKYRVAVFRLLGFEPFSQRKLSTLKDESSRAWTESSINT

Consider `CC(C)N(CCNC(=O)C1c2ccc(OCc3ccccc3)cc2CCN1C(=O)Oc1ccccc1)C(C)C` (configuration not stated), for which, in experiment [1], the Activity was less than 5%.

As a reminder, the EC50 is the midpoint of the concentration-response curve. A low value points to greater potency. `CC(C)N(CCNC(=O)C1c2ccc(Oc3ccccc3)cc2CCN1C(=O)OC(C)(C)C)C(C)C` (stereo in doubt; 12a) gave an EC50 in experiment [2] of 0.49 nM.

In experiment [2], `CC(C)N(CCNC(=O)C1c2ccc(OCc3ccccc3)cc2CCN1C(=O)Cc1ccccc1)C(C)C` (configuration not stated) returned an EC50 of 9 nM.

`CC(C)N(CCNC(=O)C1c2ccc(OCc3ccccc3)cc2CCN1C(=O)OC1CCCCC1)C(C)C` (configuration not stated): it took 4.9 nM to reach a half-maximal effect in experiment [2] (EC50).

`COc1ccc(CC(=O)N2CCc3cc(OCc4ccccc4)ccc3C2C(=O)NCCN(C(C)C)C(C)C)cc1` (configuration not stated) showed an EC50 in experiment [2] of 45 nM.

In experiment [2], `CC(C)N(CCNC(=O)C1c2ccc(Oc3cccc(C(F)(F)F)c3)cc2CCN1C(=O)OC(C)(C)C)C(C)C` (configuration not stated) showed an EC50 of 1.5 nM.

`CC(C)N(CCNC(=O)C1c2ccc(OCc3ccccc3)cc2CCN1C(=O)CC(C)(C)C)C(C)C` (configuration not stated) had an EC50 in experiment [2] of 20.9 nM.

Regarding `COc1ccccc1CC(=O)N1CCc2cc(OCc3ccccc3)ccc2C1C(=O)NCCN(C(C)C)C(C)C` (configuration not stated), the response in experiment [2] was half-maximal at 2.1 nM (EC50).

Molecule `CC(C)N(CCNC(=O)C1c2ccc(OCc3ccccc3)cc2CCN1C(=O)Nc1ccccc1)C(C)C` (configuration not stated) registered an Activity in experiment [1] of 43%.

Consider `CC(C)N(CCNC(=O)C1c2ccc(OCc3ccccc3)cc2CCN1C(=O)OC(C)(C)C#N)C(C)C` (configuration not stated), for which a half-maximal effect in experiment [2] (EC50) was put at 9.8 nM.

In the case of `CC(=O)N1CCc2cc(OCc3ccccc3)ccc2C1C(=O)NCCN(C(C)C)C(C)C` (configuration not stated), the EC50 in experiment [2] was determined as 257 nM.

`CC(C)N(CCNC(=O)C1c2ccc(Oc3ccccc3)cc2CCN1C(=O)OC(C)(C)C)C(C)C` (single isomer, unassigned; form 1) yielded an EC50 in experiment [2] of 7.6 nM.

For the molecule `CC(C)N(CCNC(=O)C1c2ccc(OCc3ccccc3)cc2CCN1C(=O)C(O)c1ccccc1)C(C)C` (configuration not stated), in experiment [2], the response was half-maximal at 39 nM (EC50).

Consider `CN(C)CCNC(=O)C1c2ccc(OCc3ccccc3)cc2CCN1C(=O)OC(C)(C)C` (configuration not stated), for which the Activity in experiment [1] was 46%.

`CC(C)N(CCNC(=O)C1c2ccc(Oc3cccc(F)c3)cc2CCN1C(=O)OC(C)(C)C)C(C)C` (configuration not stated): the EC50 in experiment [2] was 4.3 nM.

Turning to `CC(C)N(CCNC(=O)C1c2ccc(OCc3ccccc3)cc2CCN1S(=O)(=O)c1ccccc1)C(C)C` (configuration not stated), a half-maximal effect in experiment [2] (EC50) was put at 21 nM.

For the molecule `CC(=O)Nc1cccc(Oc2ccc3c(c2)CCN(C(=O)OC(C)(C)C)C3C(=O)NCCN(C(C)C)C(C)C)c1` (configuration not stated), in experiment [2], the EC50 was determined as 12 nM.

Turning to `CC(C)N(CCNC(=O)C1c2ccc(OCc3ccccc3)cc2CCN1C(=O)NC(C)(C)C)C(C)C` (configuration not stated), the EC50 in experiment [2] was 14.4 nM.

With `CC(C(=O)N1CCc2cc(OCc3ccccc3)ccc2C1C(=O)NCCN(C(C)C)C(C)C)c1ccccc1` (configuration not stated), the response in experiment [2] was half-maximal at 3.4 nM (EC50).

Consider `CC(C)NCCNC(=O)C1c2ccc(OCc3ccccc3)cc2CCN1C(=O)OC(C)(C)C` (configuration not stated), for which a half-maximal effect in experiment [2] (EC50) was put at 219 nM.

`CC(C)N(CCNC(=O)C1c2ccc(OCc3ccccc3)cc2CCN1C(=O)c1ccccc1F)C(C)C` (configuration not stated): the EC50 in experiment [2] amounted to 17.8 nM.

Consider `CC(C)N(CCNC(=O)C1c2ccc(OCc3ccccc3)cc2CCN1C(=O)N(C)C)C(C)C` (configuration not stated), for which the midpoint of the response in experiment [2], the EC50, lay at 190 nM.

With `CC(=O)C(C(=O)N1CCc2cc(OCc3ccccc3)ccc2C1C(=O)NCCN(C(C)C)C(C)C)c1ccccc1` (configuration not stated), a half-maximal response in experiment [2] (EC50) required 9.2 nM.

With `COc1cccc(CC(=O)N2CCc3cc(OCc4ccccc4)ccc3C2C(=O)NCCN(C(C)C)C(C)C)c1` (configuration not stated), the EC50 in experiment [2] came out at 6.4 nM.

On to `CC(C)N(CCNC(=O)C1c2ccc(Oc3ccc(Cl)cc3)cc2CCN1C(=O)OC(C)(C)C)C(C)C` (configuration not stated), for which the EC50 in experiment [2] was 0.73 nM.

In experiment [1], `CC(C)(N)CNC(=O)C1c2ccc(OCc3ccccc3)cc2CCN1C(=O)OC(C)(C)C` (configuration not stated) had an Activity of 47%.

The molecule `CCCCS(=O)(=O)N1CCc2cc(OCc3ccccc3)ccc2C1C(=O)NCCN(C(C)C)C(C)C` (configuration not stated) registered an Activity in experiment [1] of 50%.

Molecule `CC(C)N(CCNC(=O)C1c2ccc(OCc3ccccc3)cc2CCN1C(=O)CCc1ccccc1)C(C)C` (configuration not stated) came in with an EC50 in experiment [2] of 26.7 nM.

In experiment [1], `CCOc1ccccc1C(=O)N1CCc2cc(OCc3ccccc3)ccc2C1C(=O)NCCN(C(C)C)C(C)C` (configuration not stated) registered an Activity of 30%.

In experiment [2], `COc1cccc(Oc2ccc3c(c2)CCN(C(=O)OC(C)(C)C)C3C(=O)NCCN(C(C)C)C(C)C)c1` (configuration not stated) returned an EC50 of 0.46 nM.

`CC(C)N(CCNC(=O)C1c2ccc(OCc3ccccc3)cc2CCN1C(=O)OC(C)(C)C)C(C)C` (configuration not stated) displayed a half-maximal effective concentration (EC50) in experiment [2] of 11.7 nM.

Molecule `CC(C)N(CCNC(=O)C1c2ccc(Oc3ccccc3)cc2CCN1C(=O)OC(C)(C)C)C(C)C` (single isomer, unassigned; form 2) yielded a Responder in the experiment listed under Rattus norvegicus [3] of 5 rats. Further, the EC50 in experiment [4] and in experiment [2] was 0.46 nM each time. In the experiment on Rattus norvegicus [5], this molecule gave an Increase of 1283%.

Molecule `CC(=O)C(C)(C)OC(=O)N1CCc2cc(OCc3ccccc3)ccc2C1C(=O)NCCN(C(C)C)C(C)C` (configuration not stated) showed a Responder in the experiment listed under Rattus norvegicus [6] of 5 rats. Besides, the EC50 in experiment [2] and in experiment [7] was 2 nM throughout. Further, the Increases with Rattus norvegicus [5] turned out to be 666%.

On to `CC(C)N(CCNC(=O)C1c2ccc(Oc3cccc([N+](=O)[O-])c3)cc2CCN1C(=O)OC(C)(C)C)C(C)C` (configuration not stated), for which the response in experiment [2] was half-maximal at 0.66 nM (EC50).

Turning to `CCCOC(=O)N1CCc2cc(OCc3ccccc3)ccc2C1C(=O)NCCN(C(C)C)C(C)C` (configuration not stated), a half-maximal response in experiment [2] (EC50) required 3.4 nM.

With `CC(C)N(CCNC(=O)C1c2ccc(Oc3ccc(C=O)cc3)cc2CCN1C(=O)OC(C)(C)C)C(C)C` (configuration not stated), the response in experiment [2] was half-maximal at 1.4 nM (EC50).

For the molecule `CC(C)N(CCNC(=O)C1c2ccc(OCc3ccccc3)cc2CCN1C(=O)C(CO)c1ccccc1)C(C)C` (configuration not stated), the EC50 in experiment [2] is 5.6 nM.

`CC(C)N(CCNC(=O)C1c2ccc(OCc3ccccc3)cc2CCN1C(=O)Cc1ccccc1F)C(C)C` (configuration not stated) had an EC50 in experiment [2] of 43 nM.

The molecule `CC(C)N(CCNC(=O)C1c2ccc(OCc3ccccc3)cc2CCN1S(=O)(=O)Cc1ccccc1)C(C)C` (configuration not stated) returned a concentration giving a half-maximal response (EC50) in experiment [2] of 7.3 nM.

In the case of `CC(C)N(CCNC(=O)C1c2ccc(OCc3ccccc3)cc2CCN1C(=O)CCCc1ccccc1)C(C)C` (configuration not stated), it took 13.1 nM to reach a half-maximal effect in experiment [2] (EC50).

In experiment [2], `CC(C)N(CCNC(=O)C1c2ccc(OCc3ccccc3)cc2CCN1C(=O)OCc1ccccc1)C(C)C` (configuration not stated) came in with an EC50 of 27 nM.

With `CC(C)N(CCNC(=O)C1c2ccc(OCc3ccccc3)cc2CCN1C(=O)OC(C)(C)C(=O)N(C)C)C(C)C` (configuration not stated), the concentration for a half-maximal effect (EC50) in experiment [2] stood at 0.85 nM.

In the case of `CC(C)N(CCNC(=O)C1c2ccc(OCc3ccccc3)cc2CCN1S(=O)(=O)N(C)C)C(C)C` (configuration not stated), the EC50 in experiment [2] was found to be 21 nM.

As to `CC(=O)NC(C(=O)N1CCc2cc(OCc3ccccc3)ccc2C1C(=O)NCCN(C(C)C)C(C)C)c1ccccc1` (configuration not stated), in experiment [2], the EC50 was 19.7 nM.

The molecule `CC(C)N(CCNC(=O)C1c2ccc(OCc3ccccc3)cc2CCN1S(C)(=O)=O)C(C)C` (configuration not stated) gave an Activity in experiment [1] of 47%.

The molecule `CC(C)N(CCNC(=O)C1c2ccc(Oc3ccc(C(F)(F)F)cc3)cc2CCN1C(=O)OC(C)(C)C)C(C)C` (configuration not stated) returned an EC50 in experiment [2] of 2.3 nM.

In the experiment filed under Rattus norvegicus [6], `COc1ccc(Oc2ccc3c(c2)CCN(C(=O)OC(C)(C)C)C3C(=O)NCCN(C(C)C)C(C)C)cc1` (configuration not stated) displayed a Responder of 4 rats. Also, the EC50 in experiment [2] and in experiment [7] was 0.49 nM each time. Moreover, the Increase with Rattus norvegicus [5] is 172%.

`COC(=O)C(C)(C)OC(=O)N1CCc2cc(OCc3ccccc3)ccc2C1C(=O)NCCN(C(C)C)C(C)C` (configuration not stated): in the experiment filed under Rattus norvegicus [6], the Responder is 5 rats. In addition, the concentration for a half-maximal effect (EC50) in experiment [2] and in experiment [7] was 1.5 nM throughout. The same molecule had an Increase with Rattus norvegicus [5] of 746%.

`CC(=O)c1ccccc1C(=O)N1CCc2cc(OCc3ccccc3)ccc2C1C(=O)NCCN(C(C)C)C(C)C` (configuration not stated) had an EC50 in experiment [2] of 7.3 nM.

Regarding `CC(C)(CN)CNC(=O)C1c2ccc(OCc3ccccc3)cc2CCN1C(=O)OC(C)(C)C` (configuration not stated), the EC50 in experiment [2] worked out at 257 nM.

For the molecule `CSc1ccc(Oc2ccc3c(c2)CCN(C(=O)OC(C)(C)C)C3C(=O)NCCN(C(C)C)C(C)C)cc1` (configuration not stated), in experiment [2], it took 2.4 nM to reach a half-maximal effect (EC50).

With `CC(C)N(C)CCNC(=O)C1c2ccc(OCc3ccccc3)cc2CCN1C(=O)OC(C)(C)C` (configuration not stated), in experiment [2], the EC50 was 41 nM.

For the molecule `CC(C)N(CCNC(=O)C1c2ccc(OCc3ccccc3)cc2CCN1C(=O)c1ccccc1)C(C)C` (configuration not stated), in experiment [2], the EC50 turned out to be 7.6 nM.

`CCN(CC)CCNC(=O)C1c2ccc(OCc3ccccc3)cc2CCN1C(=O)OC(C)(C)C` (configuration not stated) gave an EC50 in experiment [2] of 19.6 nM.

`CC(C)N(CCNC(=O)C1c2ccc(OCc3ccccc3)cc2CCN1C(=O)C(C)(C)C)C(C)C` (configuration not stated): the Activity in experiment [1] is 50%.
